Laboratory results: ChEMBL document CHEMBL4373706, “Discovery of Inhibitors of Aurora/PLK Targets as Anticancer Agents” (J Med Chem, 2019)
In brackets after ≈: the same amount, converted by molar mass.

Assays:
[1] = Solubility of the compound in DMSO; type: physicochemical
How it was run: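 Solubility of the compound measured at 25±0.2°C, separately in water and in DMSO; reported in µg/mL.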

[2] = Lipid/water partition coefficient, log D of the compound; type: physicochemical
[3] = target: Cyclin-dependent kinase 6 (Homo sapiens, UniProt Q00534); experiment: Binding affinity to wild-type human full-length CDK6 (M1 to A326 residues) expressed in mammalian expression system measured after 1 hr by kinomescan method; settings: pooled result: one value given for 15 cell lines, strains, targets or settings
[4] = target: T1, Phosphatidylinositol 4,5-bisphosphate 3-kinase catalytic subunit delta isoform (Homo sapiens, UniProt O00329); experiment: Binding affinity to wild-type human partial length PIK3CD (R108 to Q1044 residues) expressed in mammalian expression system measured after 1 hr by kinomescan method; settings: pooled result: one value given for 15 cell lines, strains, targets or settings
T1 sequence (O00329 whole entry): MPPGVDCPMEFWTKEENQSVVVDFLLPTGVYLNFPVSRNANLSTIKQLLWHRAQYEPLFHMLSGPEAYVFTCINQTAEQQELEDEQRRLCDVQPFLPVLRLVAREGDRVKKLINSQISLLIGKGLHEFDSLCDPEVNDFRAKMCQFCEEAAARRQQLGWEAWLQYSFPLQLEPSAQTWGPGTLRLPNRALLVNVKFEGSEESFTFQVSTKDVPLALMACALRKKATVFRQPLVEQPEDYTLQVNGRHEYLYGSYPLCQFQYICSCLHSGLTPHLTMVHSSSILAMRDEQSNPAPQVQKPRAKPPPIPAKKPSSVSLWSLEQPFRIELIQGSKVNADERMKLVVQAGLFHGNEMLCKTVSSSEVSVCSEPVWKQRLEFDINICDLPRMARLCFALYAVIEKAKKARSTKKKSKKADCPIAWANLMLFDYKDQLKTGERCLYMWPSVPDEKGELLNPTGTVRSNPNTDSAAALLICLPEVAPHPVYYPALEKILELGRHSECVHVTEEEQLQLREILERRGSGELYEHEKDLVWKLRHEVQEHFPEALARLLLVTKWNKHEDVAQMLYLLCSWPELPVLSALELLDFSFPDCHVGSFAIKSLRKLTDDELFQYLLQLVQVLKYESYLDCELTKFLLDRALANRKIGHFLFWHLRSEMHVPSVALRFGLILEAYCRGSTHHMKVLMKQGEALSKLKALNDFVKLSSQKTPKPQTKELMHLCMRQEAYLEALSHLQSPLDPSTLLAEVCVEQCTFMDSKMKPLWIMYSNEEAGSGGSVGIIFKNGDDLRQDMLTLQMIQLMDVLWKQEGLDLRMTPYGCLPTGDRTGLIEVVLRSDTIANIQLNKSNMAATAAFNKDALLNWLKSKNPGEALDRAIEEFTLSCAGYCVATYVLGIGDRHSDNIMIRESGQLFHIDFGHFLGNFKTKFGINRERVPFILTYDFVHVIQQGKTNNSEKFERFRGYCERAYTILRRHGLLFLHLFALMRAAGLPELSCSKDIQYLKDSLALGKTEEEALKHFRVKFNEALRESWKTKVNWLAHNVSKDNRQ

[5] = target: Serine/threonine-protein kinase PLK3 (Homo sapiens, UniProt Q9H4B4); experiment: Binding affinity to wild-type human partial length PLK3 (A42 to L334 residues) expressed in mammalian expression system measured after 1 hr by kinomescan method
How it was run: (§1)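 KINOMEscan competition binding assay. A 321-kinase panel was first screened at 10 μM compound, and binding affinities were then determined for Aurora and PLK family members.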

Aurora kinase C = target: T2, Aurora kinase C (Homo sapiens, UniProt Q9UQB9); experiment: Binding affinity to wild-type human full length AURKC (M1 to S275 residues) expressed in bacterial expression system measured after 1 hr by Kinomescan method; how it was run: as §1
T2 sequence (Q9UQB9 whole entry): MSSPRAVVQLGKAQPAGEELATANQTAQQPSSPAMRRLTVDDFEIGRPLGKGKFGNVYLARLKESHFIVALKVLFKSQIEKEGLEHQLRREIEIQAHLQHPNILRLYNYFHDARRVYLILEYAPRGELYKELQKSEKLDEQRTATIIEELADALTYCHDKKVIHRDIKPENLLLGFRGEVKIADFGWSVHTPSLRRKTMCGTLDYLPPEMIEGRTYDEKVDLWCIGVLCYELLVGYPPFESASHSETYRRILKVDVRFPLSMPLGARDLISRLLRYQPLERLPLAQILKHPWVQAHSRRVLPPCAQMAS

Aurora kinase A = target: T3, Aurora kinase A (Homo sapiens, UniProt O14965); experiment: Binding affinity to wild-type human partial length AURKA (E122 to K401 residues) expressed in mammalian expression system measured after 1 hr by Kinomescan method; how it was run: as §1
T3 sequence (O14965 whole entry): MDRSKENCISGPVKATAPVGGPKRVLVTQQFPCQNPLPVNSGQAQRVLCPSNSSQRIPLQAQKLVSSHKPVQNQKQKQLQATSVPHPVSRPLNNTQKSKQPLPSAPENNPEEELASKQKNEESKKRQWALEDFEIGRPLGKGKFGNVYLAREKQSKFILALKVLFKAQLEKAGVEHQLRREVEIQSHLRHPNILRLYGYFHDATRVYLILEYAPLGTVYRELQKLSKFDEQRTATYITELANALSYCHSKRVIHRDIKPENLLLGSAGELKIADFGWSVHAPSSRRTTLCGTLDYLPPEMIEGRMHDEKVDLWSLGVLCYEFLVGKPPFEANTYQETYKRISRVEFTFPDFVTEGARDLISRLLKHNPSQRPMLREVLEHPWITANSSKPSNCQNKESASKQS

HCT-116 [6] = experiment: Cell cycle arrest in human HCT116 cells assessed as accumulation at G2/M phase at 10 uM measured after 24 to 48 hrs by propidium iodide staining-based flow cytometry (reference value: 3.37%); type: functional
HCT-116 [7] = experiment: Cell cycle arrest in human HCT116 cells assessed as accumulation at G2/M phase at 1 uM measured after 24 to 48 hrs by propidium iodide staining-based flow cytometry (reference value: 3.37%); type: functional
HCT-116 [8] = experiment: Induction of apoptosis in human HCT116 cells assessed as apoptotic cell population at 10 uM measured after 48 hrs by Annexin V-FITC/propidium iodide staining-based flow cytometry (reference value: 5.9%); type: functional
HCT-116 [9] = experiment: Induction of apoptosis in human HCT116 cells assessed as apoptotic cell population at 5 uM measured after 48 hrs by Annexin V-FITC/propidium iodide staining-based flow cytometry (reference value: 5.9%); type: functional
HCT-116 [10] = experiment: Induction of apoptosis in human HCT116 cells measured after 48 hrs by Annexin V-FITC/propidium iodide staining-based flow cytometry; type: functional, cell-based
[11] = Toxicity in BALB/c mouse xenografted with human HCT116 cells assessed as change in body weight at 10 mg/kg, iv administered every 3 days for 24 days measured post-last dose; type: organism-based; settings: in vivo
HCT-116 [12] = experiment: Antitumor activity against human HCT116 cells xenografted in BALB/c mouse assessed as mean survival days at 1 mg/kg, iv administered every 3 days for 60 days (reference value: 25 day); type: functional

Chain of Serine/threonine-protein kinase PLK3 (Q9H4B4 whole entry, the tested form may be a part): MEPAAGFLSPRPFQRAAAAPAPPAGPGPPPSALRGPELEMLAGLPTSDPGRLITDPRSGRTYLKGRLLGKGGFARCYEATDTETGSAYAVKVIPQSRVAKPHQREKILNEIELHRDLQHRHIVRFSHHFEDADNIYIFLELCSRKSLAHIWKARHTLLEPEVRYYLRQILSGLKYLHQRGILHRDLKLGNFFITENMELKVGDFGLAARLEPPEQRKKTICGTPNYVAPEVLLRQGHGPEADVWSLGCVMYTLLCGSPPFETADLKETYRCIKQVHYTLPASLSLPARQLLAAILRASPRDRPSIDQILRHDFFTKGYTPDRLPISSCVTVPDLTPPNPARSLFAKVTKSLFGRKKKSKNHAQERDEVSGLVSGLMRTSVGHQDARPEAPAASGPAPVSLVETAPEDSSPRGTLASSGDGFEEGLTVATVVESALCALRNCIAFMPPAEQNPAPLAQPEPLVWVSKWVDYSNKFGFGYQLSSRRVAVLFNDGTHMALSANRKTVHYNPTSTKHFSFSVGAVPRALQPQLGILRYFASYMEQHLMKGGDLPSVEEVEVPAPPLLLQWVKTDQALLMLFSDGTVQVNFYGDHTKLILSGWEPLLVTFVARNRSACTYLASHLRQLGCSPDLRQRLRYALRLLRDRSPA
Chain of Cyclin-dependent kinase 6 (Q00534 whole entry, the tested form may be a part, canonical isoform): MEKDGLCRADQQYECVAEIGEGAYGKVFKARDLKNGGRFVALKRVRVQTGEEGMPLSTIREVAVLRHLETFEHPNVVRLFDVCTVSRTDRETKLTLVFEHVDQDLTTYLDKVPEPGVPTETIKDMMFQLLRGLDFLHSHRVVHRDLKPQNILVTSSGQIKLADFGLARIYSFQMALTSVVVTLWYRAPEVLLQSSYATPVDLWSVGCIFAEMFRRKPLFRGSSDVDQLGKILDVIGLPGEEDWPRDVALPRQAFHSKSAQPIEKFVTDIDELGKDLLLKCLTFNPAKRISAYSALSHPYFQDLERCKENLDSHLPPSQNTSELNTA

O=C(Nc1ccc2cc(C(=O)Nc3nccs3)ccc2c1)c1ccc(Cl)c(Cl)c1
solubility [1]: 286 µg/mL (≈ 647 µM)
logD [2]: 4.8
Kd [3]: 8.02 µM
Kd [4]: 7.11 µM
Kd [5]: 0.456 µM
Kd (Aurora kinase C): 0.289 µM
Kd (Aurora kinase A): 0.023 µM
Activity (HCT-116 [6]): 29.66%
Activity (HCT-116 [7]): 7.51%
Activity (HCT-116 [8]): 91.4%
Activity (HCT-116 [9]): 61.7%
Activity (HCT-116 [10]): Dose-dependent effect
Activity [11]: Toxic
MSD (HCT-116 [12]): 37.5 days
